Calls of active or inactive are those of the source. No cut-off for these calls is given here.
Tests used:
[1] = tested on: Leishmania major; assay: Effect on ATP synthesis in tafenoquine-resistant promastigotes of Leishmania major R4 assessed as increase of ATP level at up to 20 uM after 60 mins by celltiter- glo luminescent assay; type: functional, organism-based
In short: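 Promastigotes at 4 × 10^6/ml were incubated in culture medium with 1, 2, 5, 10 or 20 μM TFQ for 60 min. ATP was measured by CellTiter-Glo: an aliquot was mixed with an equal volume of reagent, held 10 min in the dark, and luminescence was read.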

[2] = tested on: Leishmania major; assay: Induction of acidification in wild type promastigotes of Leishmania major MHOM/JL/80/Friedlin assessed as decrease of pH at 5 uM after 30 mins; type: functional, organism-based
In short: (§1)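 Promastigotes were loaded with BCECF-AM (5 µg/ml) in pH 7.4 standard buffer for 30 min at 28°C and washed twice. Cells at 2 × 10^7/ml in culture medium then received 20 mM sodium azide or 5 µM TFQ for 1, 3, 5, 10 or 30 min. The ratio at excitation 490/440 nm, emission 535 nm, was converted to pHi with a nigericin calibration curve.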

[3] = tested on: Leishmania major; assay: Induction of acidification in tafenoquine-resistant promastigotes of Leishmania major revert R4 assessed as decrease of pH at 5 uM after 30 mins; type: functional, organism-based
In short: (§2)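 R4 or revertant promastigotes (R4 grown 1 month drug-free) were loaded with BCECF-AM (5 μg/ml, 30 min, 28°C) and washed. Cells at 2 × 10^7/ml in culture medium then received 5 μM TFQ or 20 mM sodium azide for 1–30 min. pHi came from the 490/440 nm excitation ratio (emission 535 nm), calibrated with nigericin-treated cells at set pH values.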

[4] = tested on: Leishmania major; assay: Drug uptake in wild type promastigotes of Leishmania major MHOM/JL/80/Friedlin assessed per mg of protein at 5 uM after 15 mins by spectrofluorometric technique; type: ADME, organism-based; conditions: in vivo, 0.25 h
In short: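 L. major Friedlin promastigotes, grown 48 h at 28°C in RPMI 1640 with 20% iFBS, were used at 2 × 10^7/ml. Cells were exposed to 5 µM TFQ for 15 min at 28°C in culture medium, washed twice in PBS and lysed in 10% SDS, pH 4. Emission was read at 360–460 nm with excitation at 340 nm.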

[5] = tested on: Leishmania major; assay: Induction of acidification in tafenoquine-resistant promastigotes of Leishmania major R4 assessed as decrease of pH at 20 mM after 30 mins; type: functional, organism-based; in short: as §2
[6] = tested on: Leishmania major; assay: Drug uptake in promastigotes of tafenoquine-resistant promastigotes of Leishmania major R4 assessed per mg of protein at 5 uM after 15 mins by spectrofluorometric technique; type: ADME, organism-based; conditions: in vivo, 0.25 h
In short: (§3)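 Promastigotes at 2 × 10^7/ml were given 5 μM TFQ for 15 min at 28°C in culture medium, washed twice with PBS and lysed in 10% SDS, pH 4. TFQ was read fluorimetrically with excitation at 340 nm and emission at 360–460 nm. For the alkalinization condition, parasites were pretreated with 20 mM NH4Cl for 1 min and then given TFQ in the continued presence of NH4Cl for 15 min.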

[7] = tested on: Leishmania major; assay: Antileishmanial activity against wild type promastigotes of Leishmania major MHOM/JL/80/Friedlin assessed as inhibition of parasite growth after 72 hrs by MTT assay; type: functional, organism-based
In short: (§4)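 L. major Friedlin promastigotes, wild type or TFQ-resistant R4, were grown at 28°C in modified RPMI 1640 with 20% heat-inactivated FBS. R4 was selected stepwise from 2.5 to 4 μM TFQ over 10 weeks and kept in 4 μM. Parasites were exposed to increasing drug concentrations for 72 h at 28°C and viability was read by MTT. EC50 is 50% growth inhibition; resistance index is the R4/WT EC50 ratio.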

[8] = tested on: Leishmania major; assay: Drug uptake in promastigotes of tafenoquine-resistant promastigotes of Leishmania major R4 at 2.5 uM after 5 mins by spectrofluorometric technique; type: ADME, organism-based; conditions: in vivo
[9] = tested on: Leishmania major; assay: Effect on ATP synthesis in wild type promastigotes of Leishmania major MHOM/JL/80/Friedlin assessed as decrease of ATP level up to 20 uM after 60 mins by celltiter- glo luminescent assay; type: functional, organism-based
In short: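 Promastigotes at 4 × 10^6/ml were held in culture medium with TFQ at 1, 2, 5, 10 or 20 µM for 60 min. Cells were mixed 1:1 with CellTiter-Glo and kept 10 min in the dark. Luminescence, proportional to ATP, was then read.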

[10] = tested on: Leishmania major; assay: Drug uptake in promastigotes of tafenoquine-resistant promastigotes of Leishmania major revert R4 at 5 uM after 5 mins by spectrofluorometric technique; type: ADME, organism-based; conditions: in vivo
[11] = tested on: Leishmania major; assay: Drug uptake in promastigotes of tafenoquine-resistant promastigotes of Leishmania major R4 assessed per mg of protein at 5 uM after 15 mins by spectrofluorometric technique in presence of ammonium chloride; conditions: in vitro, 0.25 h
[12] = tested on: Leishmania major; assay: Resistant index, ratio of EC50 for tafenoquine-resistant promastigotes of Leishmania major R4 to EC50 for promastigotes of Leishmania major MHOM/JL/80/Friedlin; type: functional; in short: as §4
[13] = tested on: Leishmania major; assay: Induction of acidification in tafenoquine-resistant promastigotes of Leishmania major revert R4 assessed as decrease of pH at 20 mM after 30 mins; type: functional, organism-based; in short: as §2
[14] = tested on: Leishmania major; assay: Induction of acidification in wild type promastigotes of Leishmania major MHOM/JL/80/Friedlin assessed as decrease of pH at 20 mM after 30 mins; type: functional, organism-based; in short: as §1
[15] = tested on: Leishmania major; assay: Antileishmanial activity against tafenoquine-resistant promastigotes of Leishmania major R4 assessed as inhibition of parasite growth after 72 hrs by MTT assay; type: functional, organism-based; conditions: R4, 72 h; in short: as §4
[16] = tested on: Leishmania major; assay: Drug uptake in promastigotes of tafenoquine-resistant promastigotes of Leishmania major revert R4 assessed per mg of protein at 5 uM after 15 mins by spectrofluorometric technique; type: ADME, organism-based; conditions: in vivo, 0.25 h; in short: as §3
[17] = tested on: Leishmania major; assay: Drug uptake in wild type promastigotes of Leishmania major MHOM/JL/80/Friedlin assessed per mg of protein at 5 uM after 15 mins by spectrofluorometric technique in presence of ammonium chloride; conditions: in vivo, 0.25 h
[18] = tested on: Leishmania major; assay: Drug uptake in promastigotes of tafenoquine-resistant promastigotes of Leishmania major revert R4 assessed per mg of protein at 5 uM after 15 mins by spectrofluorometric technique in presence of ammonium chloride; conditions: in vitro, 0.25 h
[19] = tested on: Leishmania major; assay: Drug uptake in wild type promastigotes of Leishmania major MHOM/JL/80/Friedlin at 2 uM after 5 mins by spectrofluorometric technique; type: ADME, organism-based; conditions: in vivo
[20] = tested on: Leishmania major; assay: Induction of acidification in tafenoquine-resistant promastigotes of Leishmania major R4 assessed as decrease of pH at 5 uM after 30 mins; type: functional, organism-based; in short: as §2

Compound	EC50 [7]	Ratio EC50 [12]	EC50 [15]	also measured
COc1cc(C)c2c(Oc3cccc(C(F)(F)F)c3)c(OC)cc(NC(C)CCCN)c2n1 (stereo not drawn) [TAFENOQUINE]	2.24 µM	2.5	5.49 µM	Activity [1]: Active; Activity [2]: Active; Activity [3]: Active; Drug uptake [4]: 10775 a.u.; Activity [5]: inactive; Drug uptake [6]: 8809 a.u.; Drug uptake [8]: Active; Activity [9]: Active; Drug uptake [10]: Active; Drug uptake [11]: 8462 a.u.; Activity [13]: Active; Activity [14]: Active; Drug uptake [16]: 9657 a.u.; Drug uptake [17]: 7009 a.u.; Drug uptake [18]: 8524 a.u.; Drug uptake [19]: Active; Activity [20]: inactive
N=C(N)c1ccc(OCCCCCOc2ccc(C(=N)N)cc2)cc1 [PENTAMIDINE]	0.28 µM	1.8	0.45 µM	–
C[C@@H]1[C@H](O)[C@@H](C)/C=C/C=C/C=C/C=C/C=C/C=C/C=C/[C@H](O[C@@H]2O[C@H](C)[C@@H](O)[C@H](N)[C@@H]2O)C[C@@H]2O[C@](O)(C[C@@H](O)C[C@@H](O)[C@H](O)CC[C@@H](O)C[C@@H](O)CC(=O)O[C@H]1C)C[C@H](O)[C@H]2C(=O)O [AMPHOTERICIN B]	1.87 µM	1.7	3.16 µM	–
NC[C@@H]1O[C@H](O[C@H]2[C@@H](O)[C@H](O[C@@H]3[C@@H](O)[C@H](N)C[C@H](N)[C@H]3O[C@H]3O[C@H](CO)[C@@H](O)[C@H](O)[C@H]3N)O[C@@H]2CO)[C@H](N)[C@@H](O)[C@@H]1O [PAROMOMYCIN]	4.29 µM	1	3.98 µM	–
CCN(CC)CCCC(C)Nc1ccnc2cc(Cl)ccc12 (stereo not drawn) [CHLOROQUINE]	18.8 µM	1.3	23.8 µM	–
CCN(CC)CCCCCCNc1cc(OC)cc2c(C)ccnc12.Cl.Cl	12 µM	2	24.5 µM	–
COc1cccc2c1C(=O)c1c(O)c3c(c(O)c1C2=O)C[C@@](O)(C(C)=O)C[C@@H]3O[C@H]1C[C@H](N)[C@H](O)[C@H](C)O1 [DAUNORUBICIN]	0.22 µM	1.7	0.38 µM	–
CCCCCCCCCCCCCCCCOP(=O)([O-])OCC[N+](C)(C)C [MILTEFOSINE]	17.7 µM	1.5	25.7 µM	–
C=C[C@H]1CN2CC[C@H]1C[C@H]2[C@H](O)c1ccnc2ccc(OC)cc12 [QUININE]	9.41 µM	1	9.53 µM	–
COc1cc(NC(C)CCCN)c2ncccc2c1 (stereo not drawn) [PRIMAQUINE]	27.7 µM	1.9	53 µM	–
OC(c1cc(C(F)(F)F)nc2c(C(F)(F)F)cccc12)C1CCCCN1 (stereo not drawn) [MEFLOQUINE]	12.5 µM	1.1	13.9 µM	–
CC(=O)N1CCN(c2ccc(OCC3COC(Cn4ccnc4)(c4ccc(Cl)cc4Cl)O3)cc2)CC1 (stereo not drawn) [KETOCONAZOLE]	20 µM	1.4	28.1 µM	–

From ChEMBL document CHEMBL1687853, “Increased glycolytic ATP synthesis is associated with tafenoquine resistance in Leishmania major” (Antimicrob Agents Chemother, 2011)
